{
  "source": "paper PMC9386786",
  "about": "(Cell metabolism, 2022)",
  "key": {"CNOT6L": {"biological_target": "CNOT6L (Homo sapiens, UniProt Q96LI5)", "sequence (Q96LI5 158-555)": "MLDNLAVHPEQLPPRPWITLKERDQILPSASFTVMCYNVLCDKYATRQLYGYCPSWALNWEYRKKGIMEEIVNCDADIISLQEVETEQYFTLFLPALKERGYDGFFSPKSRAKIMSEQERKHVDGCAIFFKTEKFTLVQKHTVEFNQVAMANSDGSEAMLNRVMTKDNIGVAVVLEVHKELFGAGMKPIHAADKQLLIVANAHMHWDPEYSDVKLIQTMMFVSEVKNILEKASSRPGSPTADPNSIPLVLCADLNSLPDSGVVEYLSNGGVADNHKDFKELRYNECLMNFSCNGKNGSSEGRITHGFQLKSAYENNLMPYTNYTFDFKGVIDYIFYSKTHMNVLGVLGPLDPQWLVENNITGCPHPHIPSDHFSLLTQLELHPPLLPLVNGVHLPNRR", "assay": "Gel-based deadenylase assay, CNOT6L", "format": "biochemical"}, "[1]": {"tested_on": "GDF15 and FGF21 mRNAs in Huh7 cells", "assay": "Hepatokine mRNA and protein levels in Huh7 cells", "format": "cell-based, human", "conditions": "for EC50: Homo sapiens"}, "[2]": {"tested_on": "C57BL/6J WT mice kept on a high-fat diet", "assay": "HFD-induced obese mouse model, treatment twice a week for 12 weeks", "format": "in vivo", "how_it_was_run": "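From 8 weeks of age, male and female C57BL/6J mice were fed high-fat diet for 12 weeks and given test compound (2 mg/kg) or vehicle ip twice weekly. Measurements included: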"}, "WT mice [3]": {"tested_on": "WT mice", "assay": "Oxygen consumption and RER", "format": "in vivo, mouse", "how_it_was_run": "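WT mice received a single ip injection of vehicle or test compound (2 mg/kg). They were then housed singly on a 12 h light/dark cycle, either fed or food-deprived. VO2 and VCO2 were recorded at 25 °C by indirect calorimetry, and dark- and light-cycle averages were taken. VO2 was expressed per kg body weight per hour, and RER was calculated as VCO2/VO2.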"}, "[4]": {"tested_on": "translation of Gdf15 and Fgf21 mRNAs in liver", "assay": "Polysome profiling of livers of treated mice", "format": "in vivo, mouse"}, "CNOT6": {"biological_target": "CNOT6 (Homo sapiens, UniProt Q9ULM6)", "sequence (Q9ULM6 153-557)": "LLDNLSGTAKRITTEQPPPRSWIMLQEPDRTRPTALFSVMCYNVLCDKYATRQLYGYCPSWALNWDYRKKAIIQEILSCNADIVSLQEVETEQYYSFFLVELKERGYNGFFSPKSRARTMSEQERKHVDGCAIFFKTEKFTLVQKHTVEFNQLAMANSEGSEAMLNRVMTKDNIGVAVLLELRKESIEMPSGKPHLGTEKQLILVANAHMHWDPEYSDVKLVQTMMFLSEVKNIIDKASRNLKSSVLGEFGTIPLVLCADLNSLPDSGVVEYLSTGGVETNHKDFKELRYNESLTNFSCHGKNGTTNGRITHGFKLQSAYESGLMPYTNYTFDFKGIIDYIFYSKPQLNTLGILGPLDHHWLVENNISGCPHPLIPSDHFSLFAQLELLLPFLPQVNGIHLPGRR", "assay": "Gel-based deadenylase assay, CNOT6", "format": "biochemical", "conditions": "compared to CNOT6L", "how_it_was_run": "(§1)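 Enzymes were expressed in and purified from E. coli BL21: the human CNOT6 catalytic domain (aa 153–557) and full-length human CNOT7 and CNOT8. Each enzyme (2.5 μM final) was preincubated with inhibitor at the indicated concentrations for 1 h at 37 °C. 5′-FITC-labelled poly(A)20 RNA (50 nM final) was then added for 1.5 h at 37 °C, and deadenylation was resolved on gel.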"}, "[5]": {"tested_on": "3' UTRs of human GDF15 and FGF21 and mouse Gdf15 and Fgf21 mRNAs", "assay": "3' UTR luciferase assay in Huh7 cells", "format": "cell-based", "how_it_was_run": "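Human GDF15/FGF21 3′UTRs (amplified from Huh7 cDNA) and mouse Gdf15/Fgf21 3′UTRs (from WT mouse liver cDNA) were cloned downstream of the firefly luciferase coding region. These plasmids (50–100 ng) were lipofected into Huh7 cells together with a Renilla luciferase (TK) control. Firefly and Renilla activities were measured by dual-luciferase assay, and firefly signal was normalized to Renilla to correct for transfection efficiency.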"}, "[6]": {"tested_on": "Gdf15 and Fgf21 mRNAs in primary hepatocytes", "assay": "Hepatokine mRNA levels in mouse primary hepatocytes", "format": "cell-based", "conditions": "for EC50: Mus musculus, Hepatocyte", "how_it_was_run": "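Hepatocytes were isolated from 8-week-old male mice by portal vein perfusion and collagenase digestion, Percoll-purified, plated on collagen I, and cultured in William's E medium. Huh7 cells were grown in DMEM with 10% FBS. Cells were exposed to test compound at graded concentrations and for various times. mRNAs were quantified by RT-qPCR, normalized to Hprt (mouse) or GAPDH (human); n = 3 per group. EC50 was derived from the concentration–response curves.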"}, "WT mice [7]": {"tested_on": "WT mice", "format": "in vivo, mouse", "conditions": "single administration"}, "WT mice [8]": {"tested_on": "WT mice", "assay": "Food intake and body weight after a single administration in mice", "format": "in vivo, mouse", "conditions": "for ED50: Mus musculus, ip"}, "CNOT7": {"biological_target": "CNOT7 (Homo sapiens, UniProt Q9UIV1)", "sequence (Q9UIV1 whole entry)": "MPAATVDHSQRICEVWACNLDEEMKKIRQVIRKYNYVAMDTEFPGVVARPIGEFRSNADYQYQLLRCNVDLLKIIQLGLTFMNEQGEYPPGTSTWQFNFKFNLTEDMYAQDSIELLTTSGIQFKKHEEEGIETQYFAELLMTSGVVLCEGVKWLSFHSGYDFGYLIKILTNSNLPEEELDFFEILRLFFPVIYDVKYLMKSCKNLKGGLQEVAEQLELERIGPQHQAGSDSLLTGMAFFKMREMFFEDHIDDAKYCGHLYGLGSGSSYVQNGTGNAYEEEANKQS", "assay": "Gel-based deadenylase assay, CNOT7", "format": "biochemical", "how_it_was_run": "as §1"}, "[9]": {"tested_on": "hepatic Gdf15 and Fgf21 mRNAs, serum GDF15 and FGF21", "assay": "Hepatokine levels after intraperitoneal administration in WT C57BL/6J mice", "format": "in vivo, mouse", "how_it_was_run": "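WT mice received test compound ip at 2 mg/kg. For fasting/refeeding, mice were fed, fasted 24 h, or refed 2 h after a 24 h fast, and were injected 3 h before dissection. For exercise, mice ran to exhaustion on a 10°-sloped shock treadmill and were sampled before, immediately after, or 3 h after running, with food and water available. Poly(I:C) was given ip at 10 mg/kg. Hepatic mRNA was measured by RT-qPCR (Hprt-normalized) and serum GDF15/FGF21 by ELISA.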"}, "[10]": {"tested_on": "GDF15 and FGF21 mRNAs in primary hepatocytes and Huh7 cells", "assay": "mRNA stability assay with actinomycin D", "format": "cell-based", "conditions": "with actinomycin D 5 μg/mL; iD1 5 μM", "how_it_was_run": "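Mouse primary hepatocytes and Huh7 cells were treated with actinomycin D (5 μg/mL) plus DMSO vehicle or test compound (5 μM in hepatocytes) for a time course. Before actinomycin D, Huh7 cells were pretreated with Wy-14643 (200 μM, 6 h) to induce FGF21 mRNA. Transcripts were measured by RT-qPCR, normalized to Hprt or GAPDH, and expressed as percent of the initial level. Half-lives were fitted by first-order decay; n = 3.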"}, "[11]": {"tested_on": "promoter activity of GDF15 and FGF21 genes", "assay": "Promoter luciferase reporter assay in Huh7 cells", "format": "cell-based, human", "how_it_was_run": "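Human GDF15 or FGF21 promoters were PCR-amplified from Huh7 genomic DNA and placed upstream of firefly luciferase; a promoter-less construct served as control. Constructs (50–100 ng) were lipofected into Huh7 cells with a Renilla luciferase (TK) control, and cells were treated with vehicle or test compound. Firefly activity was read by dual-luciferase assay and normalized to Renilla.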"}, "[12]": {"tested_on": "neurons in NTS, AP and PVN", "assay": "c-Fos immunofluorescence in the brain", "format": "in vivo, mouse"}, "CNOT8": {"biological_target": "CNOT8 (Homo sapiens, UniProt Q9UFF9)", "sequence (Q9UFF9 whole entry)": "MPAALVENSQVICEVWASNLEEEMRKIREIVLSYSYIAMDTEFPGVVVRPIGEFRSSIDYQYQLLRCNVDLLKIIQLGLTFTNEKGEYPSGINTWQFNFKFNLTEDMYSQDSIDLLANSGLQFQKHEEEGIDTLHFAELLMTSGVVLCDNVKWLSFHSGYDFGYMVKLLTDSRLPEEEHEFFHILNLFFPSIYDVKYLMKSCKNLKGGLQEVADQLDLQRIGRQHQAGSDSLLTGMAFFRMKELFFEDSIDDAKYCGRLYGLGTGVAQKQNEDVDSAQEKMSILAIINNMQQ", "assay": "Gel-based deadenylase assay, CNOT8", "format": "biochemical", "how_it_was_run": "as §1"}, "[13]": {"conditions": "ref Xiong et al., 2017; cited from earlier work"}, "[14]": {"conditions": "male and female mice, IP twice a week"}},
  "note": "Like-named read-outs stand apart in the source and are kept apart here.",
  "data": [
    {"molecule": "Nc1ncnc2c1ncn2[C@@H]1O[C@H](COP(=O)(O)O)[C@@H](O)[C@H]1O", "note": "[AMP]", "values": [
      {"measurement": "IC50", "setting": "CNOT6L", "value": 76300, "unit": "nM"}
    ]},
    {"molecule": "Cc1cccc(Nc2cc(Cl)nc(SCC(=O)O)n2)c1C", "note": "[WY-14643, reference compound]", "values": [
      {"measurement": "FGF21 mRNA in Huh7 cells", "setting": "[1]; 200 μM, 6 h", "value": "increased"}
    ]},
    {"molecule": "CC(C)=CCC(O)C1=CC(=O)c2c(O)ccc(O)c2C1=O", "note": "(stereo not drawn) [iD1]", "values": [
      {"measurement": "obesity-induced hyperlipidemia, hyperglycemia, and hyperinsulinemia", "setting": "[2]; HFD", "value": "ameliorated"},
      {"measurement": "hepatic steatosis and lipid accumulation in adipose tissues", "setting": "[2]; HFD obese mice", "value": "reversed"},
      {"measurement": "insulin sensitivity and glucose tolerance", "setting": "[2]; HFD, long-term treatment, ITT and GTT", "value": "improved"},
      {"measurement": "HFD-induced gain of body weight", "setting": "[2]; [14]", "value": "dramatically decreased"},
      {"measurement": "food intake on HFD", "setting": "[2]; [14]", "value": "suppressed"},
      {"measurement": "EC50", "setting": "[1]; Huh-7, read-out: EC50 for FGF21 mRNA", "value": 1610, "unit": "nM"},
      {"measurement": "EC50", "setting": "[1]; Huh-7, read-out: EC50 for GDF15 mRNA", "value": 530, "unit": "nM"},
      {"measurement": "GDF15 and FGF21 protein abundance", "setting": "[1]; Huh7 cells", "value": "increased"},
      {"measurement": "effects of thapsigargin and WY-14643 on GDF15 and FGF21 mRNA levels", "setting": "[1]; combination, Huh7 cells, 6 h", "value": "potentiated"},
      {"measurement": "oxygen consumption", "setting": "WT mice [3]; fasted condition, relative to Veh", "value": "consumed more oxygen"},
      {"measurement": "respiratory exchange rate (RER)", "setting": "WT mice [3]; fed condition", "value": "significantly reduced"},
      {"measurement": "global translation", "setting": "[4]", "value": "did not affect"},
      {"measurement": "translational efficacy of Gdf15 and Fgf21 mRNAs", "setting": "[4]", "value": "not affected"},
      {"measurement": "inhibition of CNOT6", "setting": "CNOT6", "value": "modestly inhibited"},
      {"measurement": "decrease of luciferase activity by 3' UTRs of GDF15/FGF21 mRNAs", "setting": "[5]", "value": "reversed"},
      {"measurement": "EC50", "setting": "[6]; read-out: EC50 for Fgf21 mRNA", "value": 2080, "unit": "nM"},
      {"measurement": "EC50", "setting": "[6]; read-out: EC50 for Gdf15 mRNA", "value": 1110, "unit": "nM"},
      {"measurement": "levels of hepatokine mRNAs (GDF15, FGF21, INHBE, ADM, ADAMTS1, HBEGF)", "setting": "[6]; mouse primary hepatocytes and Huh7 cells, dose- and time-dependent", "value": "increased"},
      {"measurement": "serum insulin levels", "setting": "WT mice [7]", "value": "decrease"},
      {"measurement": "serum ketone body levels", "setting": "WT mice [7]", "value": "increasing"},
      {"measurement": "serum triglycerides", "setting": "WT mice [7]", "value": "reduced"},
      {"measurement": "effects on food intake, body weight, serum triglycerides, ketone bodies, hepatic Gdf15 and Fgf21 mRNAs in Cnot6l−/− mice", "setting": "WT mice [8]; Cnot6l whole-body KO mice", "value": "did not induce significant effects"},
      {"measurement": "ED50", "setting": "WT mice [8]; read-out: EC50 for body weight", "value": 1.23, "unit": "mg/kg"},
      {"measurement": "ED50", "setting": "WT mice [8]; read-out: EC50 for food intake", "value": 1.43, "unit": "mg/kg"},
      {"measurement": "body weight", "setting": "WT mice [8]; single administration", "value": "significantly reduced"},
      {"measurement": "inhibition of CNOT7", "setting": "CNOT7", "value": "did not inhibit"},
      {"measurement": "levels of hepatic Gdf15 and Fgf21 mRNAs and serum GDF15 and FGF21 proteins", "setting": "[9]; 3 h after one-time IP injection, 2 mg/kg", "value": "significantly increased"},
      {"measurement": "degradation of Gdf15 and Fgf21 mRNAs post-exercise", "setting": "[9]; 3 h post-exercise recovery period, liver", "value": "attenuated degradation"},
      {"measurement": "Fgf21 mRNA suppression induced by refeeding", "setting": "[9]; liver, refed after 24 h fasting", "value": "attenuated"},
      {"measurement": "degradation of GDF15 and FGF21 mRNAs", "setting": "[10]", "value": "potently suppressed degradation"},
      {"measurement": "promoter activity of GDF15 and FGF21 genes", "setting": "[11]", "value": "did not alter"},
      {"measurement": "c-Fos staining within NTS and AP", "setting": "[12]; 3 h after administration", "value": "robust c-Fos staining"},
      {"measurement": "c-Fos staining within PVN in the hypothalamus", "setting": "[12]; after administration", "value": "Robust c-Fos staining"},
      {"measurement": "inhibition of CNOT8", "setting": "CNOT8", "value": "did not inhibit"}
    ]},
    {"molecule": "C/C=C(/C)C(=O)O[C@H]1C(C)=C2[C@H]([C@@H]1OC(=O)CCCCCCC)[C@@](C)(OC(C)=O)C[C@H](OC(=O)CCC)[C@@]1(O)[C@H]2OC(=O)[C@@]1(C)O", "note": "[thapsigargin, reference compound]", "values": [
      {"measurement": "GDF15 mRNA in Huh7 cells", "setting": "[1]; 1 μM, 6 h", "value": "increased"}
    ]},
    {"molecule": "poly(I:C) [reference compound]", "values": [
      {"measurement": "hepatic Gdf15 mRNA", "setting": "[9]; IP 10 mg/kg", "value": "increased"}
    ]},
    {"molecule": "GDF15 protein: Growth differentiation factor 15, circulating secretory protein (protein, UniProt Q99988 195-308, looked up) Growth/differentiation factor …: ARARNGDHCPLGPGRCCRLHTVRASLEDLGWADWVLSPREVQVTMCIGACPSQFRAANMHAQIKTSLHRLKPDTVPAPCCVPASYNPMVLIQKTDTGVSLQTYDDLLAKDCHCI", "values": [
      {"measurement": "half-life of circulating protein", "setting": "[13]", "value": 3, "unit": "h"}
    ]}
  ]
}
